Activity calls are given as the source filed them. The rule behind the calls is not given here.
Columns and labels:
[1] = Drug level in Wistar rat plasma at 1 mg/kg, po after 2 hrs; type: ADME, organism-based; set-up: dose 1 mg/kg, route oral; settings: read-out: Drug uptake
Procedure, shortened: (§1)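 Male Wistar rats, 8 weeks old, fasted overnight; single oral dose 1 mg/kg as aqueous solution. Jugular vein blood (200 µL) at 0.5, 1, 2, 6 h; plasma deproteinized with acetonitrile, supernatant analysed by LC–MS/MS (C18 column, ammonium acetate/acetonitrile eluent, ESI).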

[2] = Drug level in Wistar rat plasma at 1 mg/kg, po after 6 hrs; type: ADME, organism-based; set-up: dose 1 mg/kg, route oral; settings: read-out: Drug uptake; procedure, shortened: as §1
[3] = Drug level in Wistar rat plasma at 1 mg/kg, po after 1 hr; type: ADME, organism-based; set-up: dose 1 mg/kg, route oral; settings: read-out: Drug uptake; procedure, shortened: as §1
[4] = Drug level in Wistar rat plasma at 1 mg/kg, po after 0.5 hr; type: ADME, organism-based; set-up: dose 1 mg/kg, route oral; settings: read-out: Drug uptake; procedure, shortened: as §1
Dipeptidyl peptidase 4 = Dipeptidyl peptidase 4 (Homo sapiens, UniProt P27487); type: cell-free, Plasma
Chain of Dipeptidyl peptidase 4 (P27487 whole entry): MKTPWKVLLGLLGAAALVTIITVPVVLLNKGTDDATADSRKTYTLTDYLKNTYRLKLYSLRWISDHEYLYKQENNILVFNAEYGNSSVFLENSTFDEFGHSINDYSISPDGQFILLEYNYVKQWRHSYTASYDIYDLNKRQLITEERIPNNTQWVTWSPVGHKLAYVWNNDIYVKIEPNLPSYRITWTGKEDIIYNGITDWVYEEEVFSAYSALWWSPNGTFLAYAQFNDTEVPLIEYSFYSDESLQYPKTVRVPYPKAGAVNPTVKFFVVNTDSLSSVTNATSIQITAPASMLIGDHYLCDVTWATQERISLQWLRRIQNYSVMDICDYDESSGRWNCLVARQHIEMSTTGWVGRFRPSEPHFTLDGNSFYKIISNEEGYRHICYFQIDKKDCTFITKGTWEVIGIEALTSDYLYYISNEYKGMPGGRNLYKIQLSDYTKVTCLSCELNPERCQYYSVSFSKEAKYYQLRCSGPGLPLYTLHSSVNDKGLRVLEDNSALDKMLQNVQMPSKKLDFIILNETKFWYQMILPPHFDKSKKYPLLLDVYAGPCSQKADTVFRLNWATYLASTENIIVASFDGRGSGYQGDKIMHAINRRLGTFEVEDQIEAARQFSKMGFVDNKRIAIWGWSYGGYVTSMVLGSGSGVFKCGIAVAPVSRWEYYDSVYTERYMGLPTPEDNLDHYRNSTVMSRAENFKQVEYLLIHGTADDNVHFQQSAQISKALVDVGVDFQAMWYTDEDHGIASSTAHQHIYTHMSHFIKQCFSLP

Rattus norvegicus [5] = assay: Inhibition of DPP4 activity in Zucker fatty rat plasma at 0.1 mg/kg, po after 15 mins by OGTT; type: functional, organism-based; set-up: dose 0.1 mg/kg
Procedure, shortened: (§2)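 Male Zucker fatty rats (lean controls), 10 weeks, fasted overnight, n = 6. Compound in distilled water given orally (0.1 or 0.3 mg/kg) 30 min before oral glucose 2 g/kg. Orbital sinus blood under ether anesthesia at set times; plasma glucose, insulin and DPP-IV activity measured. Mean ± SE; Dunnett's or Student's t-test vs vehicle.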

Rattus norvegicus [6] = assay: Inhibition of DPP4 activity in Zucker fatty rat plasma at 0.3 mg/kg, po after 15 mins by OGTT; type: functional, organism-based; set-up: dose 0.3 mg/kg; procedure, shortened: as §2
Rattus norvegicus [7] = assay: Inhibition of DPP4 activity in Zucker fatty rat plasma at 0.1 mg/kg, po upto 120 mins by OGTT; type: functional, organism-based; set-up: dose 0.1 mg/kg; procedure, shortened: as §2
Rattus norvegicus [8] = assay: Increase in insulin secretion in Zucker fatty rat plasma at 0.1 mg/kg, po after 30 mins by OGTT; type: functional, organism-based; set-up: dose 0.1 mg/kg; procedure, shortened: as §2
Rattus norvegicus [9] = assay: Inhibition of DPP4 activity in Zucker fatty rat plasma at 0.3 mg/kg, po upto 120 mins by OGTT; type: functional, organism-based; set-up: dose 0.3 mg/kg; procedure, shortened: as §2
Rattus norvegicus [10] = assay: Increase in insulin secretion in Zucker fatty rat plasma at 0.3 mg/kg, po after 30 mins by OGTT; type: functional, organism-based; set-up: dose 0.3 mg/kg; procedure, shortened: as §2
[11] = Chemical stability in aqueous buffer solution at pH 6.8 after 6 hrs; type: physicochemical; settings: read-out: Stability
Procedure, shortened: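 Residual amount determined by reverse-phase HPLC (UV 210 nm, acetonitrile–H2O buffer elution at 1.0 mL/min) after 6 h incubation at 37 °C in pH 6.8 aqueous buffer; dihydrochloride salt used for one reference compound.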

Rattus norvegicus [12] = assay: Reduction of hyperglycemia in Zucker fatty rat at 0.1 mg/kg, po after 30 mins by OGTT; type: functional, organism-based; set-up: dose 0.1 mg/kg; procedure, shortened: as §2
Rattus norvegicus [13] = assay: Reduction of hyperglycemia in Zucker fatty rat at 0.3 mg/kg, po by after 30 mins OGTT; type: functional, organism-based; set-up: dose 0.3 mg/kg; procedure, shortened: as §2

Row | Structure (SMILES) | concentration at 2 h [1] | concentration at 6 h [2] | concentration at 1 h [3] | concentration at 0.5 h [4] | IC50 (Dipeptidyl peptidase 4) | remaining at 6 h [11] | further results
1 | CC(C)(CO)NCC(=O)N1C[C@@H](F)C[C@H]1C#N | 168 ng/mL | 31 ng/mL | 274 ng/mL | 355 ng/mL | – | 96% | Activity (Rattus norvegicus [5]): Active; Activity (Rattus norvegicus [6]): Active; Activity (Rattus norvegicus [7]): Active; Activity (Rattus norvegicus [8]): Active; Activity (Rattus norvegicus [9]): Active; Activity (Rattus norvegicus [10]): Active; Activity (Rattus norvegicus [12]): Active; Activity (Rattus norvegicus [13]): Active
2 | CC[C@H](C)[C@@H](N)C(=O)N1C[C@@H](F)C[C@H]1C#N | 5 ng/mL | 1 ng/mL | 24 ng/mL | 195 ng/mL | – | 70% | –
3 | CC(C)CNCC(C)(C)NCC(=O)N1C[C@@H](F)C[C@H]1C#N | – | – | – | – | > 316 nM | – | –

Further lines, with some results ahead:

Row | concentration at 2 h [1] | concentration at 6 h [2] | concentration at 1 h [3] | concentration at 0.5 h [4] | IC50 (Dipeptidyl peptidase 4) | remaining at 6 h [11] | Structure (SMILES) | further results
4 | 8 ng/mL | 6 ng/mL | 62 ng/mL | 157 ng/mL | – | – | N#Cc1ccc(NCCNCC(=O)N2C[C@@H](F)C[C@H]2C#N)nc1.O=C(O)/C=C\C(=O)O | –
5 | – | – | – | – | > 316 nM | – | C#CC(CC)(CC)NCC(=O)N1C[C@@H](F)C[C@H]1C#N | –
6 | – | – | – | – | – | 86% | N#Cc1ccc(NCCNCC(=O)N2C[C@@H](F)C[C@H]2C#N)nc1 | –

From ChEMBL document CHEMBL1157135, “Synthesis and structure-activity relationships of potent 4-fluoro-2-cyanopyrrolidine dipeptidyl peptidase IV inhibitors” (Bioorg Med Chem, 2008)
